Published values collected from several papers.
Each line is one published result; the experiments were not run side by side.
Target: cGMP-dependent protein kinase 1 (PRKG1, Homo sapiens, UniProt Q13976)
Sequence (Q13976 1-671, as in one of the studies): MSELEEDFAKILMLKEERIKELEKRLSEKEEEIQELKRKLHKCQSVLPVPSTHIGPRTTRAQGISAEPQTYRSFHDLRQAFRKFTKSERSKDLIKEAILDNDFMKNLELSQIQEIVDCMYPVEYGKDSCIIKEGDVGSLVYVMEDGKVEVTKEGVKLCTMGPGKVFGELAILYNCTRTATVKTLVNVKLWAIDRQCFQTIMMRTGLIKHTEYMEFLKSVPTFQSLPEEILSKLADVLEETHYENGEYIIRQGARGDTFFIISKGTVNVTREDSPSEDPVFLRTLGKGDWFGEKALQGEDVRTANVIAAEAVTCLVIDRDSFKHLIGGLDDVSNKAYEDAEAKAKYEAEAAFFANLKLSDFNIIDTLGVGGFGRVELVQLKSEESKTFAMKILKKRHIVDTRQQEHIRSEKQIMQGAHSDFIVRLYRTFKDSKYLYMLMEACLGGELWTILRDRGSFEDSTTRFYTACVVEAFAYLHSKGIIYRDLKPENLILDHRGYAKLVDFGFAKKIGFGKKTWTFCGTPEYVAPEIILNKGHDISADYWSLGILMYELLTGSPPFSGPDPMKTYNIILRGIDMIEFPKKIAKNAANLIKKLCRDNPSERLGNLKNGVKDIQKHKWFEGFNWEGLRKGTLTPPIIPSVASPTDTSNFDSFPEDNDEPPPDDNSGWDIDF

COc1cc(-c2cn(C3CCc4c(F)cccc4N(CC(F)(F)F)C3=O)nn2)ccc1-n1cnc(C)c1 (stereo not drawn) — remaining binding (cell-free assay; competition with immobilised ligand; 1 µM): 100%
FC(F)(F)Oc1cccc(-c2cnc3ccc(-c4ccncc4)nn23)c1 — remaining binding (cell-free assay; competition with immobilised ligand; 5 µM): 98%
N[C@H]1CCN(c2nccc(-c3cnn4ncccc34)n2)C1 — remaining binding (binding; 1 µM): 89%
CN([C@@H]1CCc2c(CC(=O)O)c3cc(S(C)(=O)=O)ccc3n2C1)S(=O)(=O)c1ccc(F)cc1 — remaining binding (cell-free assay; competition with immobilised ligand; 1 µM): 95%
Cc1cnc(Nc2ccc(C(=O)N3CCC(N4CCCC4)CC3)cc2)nc1-c1cc2ccccc2s1 — remaining binding (binding; competition with immobilised ligand; 1 µM): 100%
Cc1cnn2ncc(-c3ccnc(N(C)C)n3)c2c1 — remaining binding (binding; 1 µM): 99%
Nc1ncc2c(n1)-c1c([nH]c3ccc(C#CC4CC4)cc13)CCCC2 — remaining binding (binding; competition with immobilised ligand; 1 µM): 86%
O=C(NCCCN1CCOCC1)c1ccc(Nc2ncc(Cl)c(-c3ccc(Cl)s3)n2)cc1 — remaining binding (binding; competition with immobilised ligand; 1 µM): 100%
C[C@H]1CCN(c2nccc(-c3cnn4ncccc34)n2)C1 — remaining binding (binding; 1 µM): 98%
CCOC(=O)c1cc2cc(-c3cc(C(=O)NCc4ccc(C(=O)O)cc4)nn3C)ccc2[nH]1 — remaining binding (cell-free assay; competition with immobilised ligand; 0.1 µM): 91%
CN(C)c1nccc(-c2cnn3ncccc23)n1 — remaining binding (binding; 1 µM): 100%
O=C(NCC1CCOCC1)c1n[nH]cc1NC(=O)c1c(F)cccc1F — remaining binding (binding; competition with immobilised ligand; 1 µM): 100%
O=C(c1ccc(Nc2ncc(Cl)c(-c3cc4ccccc4s3)n2)cc1)N1CCC(N2CCCC2)CC1 — remaining binding (binding; competition with immobilised ligand; 1 µM): 100%
COc1ccnn2ncc(-c3ccnc(N(C)C)n3)c12 — remaining binding (binding; 1 µM): 100%
Cc1c[nH]c2nccc(Oc3c(F)cc(Nc4cc(Cl)nc(N)n4)cc3F)c12 — remaining binding (cell-free assay; competition with immobilised ligand; 0.1 µM): 49%
CC1CCCN1c1nccc(-c2cnn3ncccc23)n1 (stereo not drawn) — remaining binding (binding; 1 µM): 89%
c1cncc(-c2cccc(Nc3nccc(NC4CCCCC4)n3)c2)c1 — remaining binding (binding; competition with immobilised ligand; 10 µM): 100%
C[C@@]1(Cc2ccc(C#N)cc2)C(=O)N(c2cc(Cl)cc(Cl)c2)c2ncc(C(=O)NC3(c4nc(C5CCC5)no4)CC3)n21 — remaining binding (cell-free assay; competition with immobilised ligand; 1 µM): 100%
COc1ncc2cc3ccccc3nc2c1C#N — remaining binding (cell-free assay; competition with immobilised ligand; 5 µM): 100%
FC(F)(F)c1ccc2c(c1)nc(-c1cccnc1)n2C1CC1 — remaining binding (cell-free assay; competition with immobilised ligand; 1 µM): 87%
COc1cnc(Nc2cccc(S(N)(=O)=O)c2)nc1N1CCN(c2ccccc2)CC1 — remaining binding (binding; competition with immobilised ligand; 1 µM): 100%
